A selection: hits, their analogues and other compounds. The true share with any hit is near 2.3%.
Diaphorase inh: diaphorase inhibition or chemical oxidation counter-screen | diaphorase resazurin-to-resorufin fluorescence, NADH, 16 min; bacterial (C. kluyveri) enzyme, not human | inhibition, % at 20 µM | hit rate 0.69% among 190,000 | AID 1217;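 active means primary screen inhibition at 20 µM above a set limit, cut at about 50% in these data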
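System: Diaphorase enzyme from Clostridium kluyveri | Amount: Enzyme working solution with 0.14 U/mL diaphorase | Benchmarks: No-NADH positive control and DMSO neutral control | Signal: Fluorescence of resorufin formed from resazurin, Ex 544/Em 590 nm | Schedule: 16-min room-temperature incubation before reading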
Diaphorase act: diaphorase activation or chemical reduction counter-screen; Diaphorase/resazurin coupled assay, resorufin fluorescence, 16 min; stronger effect = higher value; 1 = vehicle wells, 0 = NADH-free wells; activation factor at 20 µM; hit rate 0.005% among 190,000;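 active means diaphorase activity raised at least twofold by the compound at 20 µM; inactive means activation factor below 2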
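Test system: Clostridium kluyveri diaphorase, purified enzyme. Buffer or medium: 50 mM HEPES pH 7.4 buffer plus MgCl2 and Tween 20. Also added: 0.114 mM NADH and 0.1 mM resazurin, final amounts. Dosing: compound 20 µM once, DMSO 1%. Schedule: 16 min enzyme reaction, ambient temperature. Detection: fluorescence of resorufin, 544 nm excitation, 590 nm emission.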
FLuc inh counter: counter-screen for luciferase assay inhibitors: firefly luciferase inhibition. hit rate 1.5% among 200,000. inhibition, % at 10 µM. ATPLite firefly luciferase biochemical luminescence, 10 min. P08659;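 active means inhibition above about 50% when tested at 10 µM, limit read from the data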
Target sequence (P08659 whole entry, looked up): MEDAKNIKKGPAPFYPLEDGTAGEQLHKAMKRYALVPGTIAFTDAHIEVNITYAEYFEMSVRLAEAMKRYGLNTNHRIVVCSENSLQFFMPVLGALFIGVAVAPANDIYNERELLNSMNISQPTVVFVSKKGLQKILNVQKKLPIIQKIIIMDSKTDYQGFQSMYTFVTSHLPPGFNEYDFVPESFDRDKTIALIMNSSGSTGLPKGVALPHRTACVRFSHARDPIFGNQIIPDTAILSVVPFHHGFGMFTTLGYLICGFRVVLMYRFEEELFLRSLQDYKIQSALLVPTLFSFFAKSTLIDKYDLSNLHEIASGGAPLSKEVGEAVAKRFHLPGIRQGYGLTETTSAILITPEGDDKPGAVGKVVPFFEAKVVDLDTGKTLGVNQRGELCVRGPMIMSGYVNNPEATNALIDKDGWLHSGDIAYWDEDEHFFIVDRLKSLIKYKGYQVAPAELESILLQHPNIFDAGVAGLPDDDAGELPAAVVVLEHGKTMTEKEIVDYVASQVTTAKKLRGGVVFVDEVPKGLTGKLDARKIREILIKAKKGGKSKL
FLuc act counter: affects firefly luciferase, flagging false hits in luciferase stimulation screens | P08659 | ATPlite luciferase biochemical, luminescence, 10 min; 0 = ATP-free wells, 1 = DMSO control | activation factor at 10 µM | 200,000 tested, under 10 active | AID 1027;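 active means luciferase activation factor, scaled between plate controls, of at least 2 with compound at 10 µM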
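test system = cell-free luciferase reagent | medium = PBS as buffer for the ATP substrate | dosing = test compounds dosed from 2 mM stocks in 100% DMSO | incubation = 10 min at ambient temperature | detection = luminescence measurement of luciferase light output | benchmarks = low control with PBS replacing ATP, high control enzyme plus ATP without compound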
G6PDH CS: L. mesenteroides G6PDH inhibition counter-screen. hit rate 0.12% among 200,000. inhibition, % at 5 µM. Purified L. mesenteroides G6PDH, diaphorase/resazurin coupled fluorescence, 45 min; in the data active means inhibition above about 50%
Numbers stand for hits; n = inactive; x = no result shown.

SMILES | Diaphorase inh | Diaphorase act | FLuc inh counter | FLuc act counter | G6PDH CS
Cc1cccc(-n2c3nc(=O)[nH]c(=O)c-3cc3c(C)nn(-c4ccccc4)c32)c1C | n | n | n | n | n
Cc1cccc(/C(N)=N/OC(=O)c2ccc(Cl)cc2Cl)c1 | n | n | 90 | n | n
Cn1c(=NC(=O)CCl)sc2ccccc21 | n | n | n | n | n
CCSc1nnc(CNC(=O)C23CC4CC(CC(C4)C2)C3)n1C1CCCCC1 | n | n | n | n | n
CN(C)C(=O)c1sccc1Oc1ccc(F)cc1[N+](=O)[O-] | n | n | n | n | n
CC(/C=N/NC(=O)c1cc(-c2cccs2)[nH]n1)=C\c1ccccc1 | n | n | n | n | n
Nc1ccc(Nc2nc(-c3cccs3)cs2)cc1 | x | x | 90 | n | n
CCSC1=N/C(=C\c2ccc(C(=O)O)cc2)C(=O)S1 | n | n | n | n | n
CCc1oc(C(=O)O)cc1CN(CC)CC | n | n | n | n | n
COc1cc(/C=C2\SC(=O)N(c3cccc(Cl)c3)C2=O)cc([N+](=O)[O-])c1O | 64 | n | n | n | n
Cc1cc(C)nc(SCc2cc(=O)c(OC(=O)c3ccc(Br)o3)co2)n1 | n | n | 60 | n | n
Cc1ccccc1N=Cc1cccc(O)c1O | 83 | n | n | n | 52
Cc1nc2ccccc2c(=O)n1NC(=O)C1CC1 | n | n | n | n | n
Nc1c2c(nc3sc4c(c13)CCCCC4)CCCCC2 | n | n | 62 | n | n
CCN(CC)c1ccc(NC(=O)c2ccc(Br)o2)cc1 | n | n | 53 | n | n
O=C(Nc1ccncc1)c1ccc2c(c1)OCCO2 | n | n | n | n | n
CCOC(=O)N1CCN(c2nc3ccccc3nc2C(C#N)S(=O)(=O)c2ccc(C)cc2)CC1 (configuration not stated) | n | n | n | n | n
COc1cc2[nH]c(=S)nc(NC3CCCCCC3)c2cc1OC | 75 | n | n | n | n
O=C(NC1CCCCC1)c1nc2c(nnn2Cc2ccccc2Cl)c(=O)[nH]1 | n | n | n | n | n
Cc1ccc(-c2nc3ccccn3c2C=O)cc1 | n | n | 50 | n | n
Cc1ccc(N=Cc2cccc(O)c2O)c(C)c1 | 67 | n | n | n | 54
COc1cccc2c(SCC(=O)N/N=C/c3ccc(O)c(O)c3)cc(C)nc12 | 54 | n | n | n | n
CC(=O)c1ccc(Nc2ccc(-c3ccccc3F)nn2)cc1 | n | n | 57.7 | n | n
O=c1[nH]c(N/N=C/c2ccc(O)cc2)nc2ccccc12 | n | n | 56 | n | n
CCN(CC)C(=S)SCC(=O)c1ccc(Br)cc1 | n | n | n | n | n
SMILES | Diaphorase inh | Diaphorase act | FLuc inh counter | FLuc act counter | G6PDH CS
CC1CCN(C(=S)Nc2ccc(SC(F)F)cc2)CC1 | n | n | 65.8 | n | n
COc1ccc(NC(=O)C2CCCO2)cc1 (configuration not stated) | n | n | n | n | n
Cc1cccc(C(=O)NC(=S)Nc2ccccc2C(=O)O)c1 | 51 | n | n | n | n
Cc1cc(C(=O)Cn2nc(C(=O)O)c3ccccc3c2=O)c(C)n1-c1ccc(F)cc1 | n | n | 76 | n | n
COC(=O)c1ccccc1NC(=O)COc1ccc(S(=O)(=O)NC(C)C)cc1 | n | n | n | n | n
CC(C)Oc1ccccc1/C=N/Nc1ccccc1[N+](=O)[O-] | n | n | n | n | n
CCOc1ccc(C2C([N+](=O)[O-])=C(C)N(C)C(=O)N2C)cc1OC (configuration not stated) | n | n | n | n | n
COc1ccc(OC)c2[nH]c(=O)c(CCNC(=O)Cc3cccs3)cc12 | n | n | n | n | n
O=C(CSc1nc2ccccc2s1)Nc1cc(C(=O)O)cc(C(=O)O)c1 | 62 | n | n | n | n
COc1cccc(OCCSc2nnc3sc4ccccc4n23)c1 | n | n | n | n | n
Cc1ccc(C)c(-n2c3nc(=O)[nH]c(=O)c-3cc3cc([N+](=O)[O-])ccc32)c1 | 67 | n | n | n | n
O=C(O)c1cccc(NC(=S)N/N=C/c2cccc(O)c2)c1 | n | n | n | n | n
COc1ccc(/C(N)=N/OC(=O)/C=C/c2ccccc2)cc1 | n | n | n | n | n
COc1ccc(C(=O)O/N=C(\C)c2ccccc2)cc1 | n | n | 90.3 | n | n
